Sampled rows, rich in hits. Any-hit rate of the full collection: about 1.8%.
STAT1 inh: STAT1 signaling inhibition; NIH 3T3 STAT1-luciferase reporter, IFN-gamma, luminescence; inhibition, % at 5.5 µM; 200,000 tested, 0.35% active;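 active = inhibition above a set limit, the mean inhibition across all tested compounds plus 3 SD, cut at about 34% in these data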;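 also: 0% = IFN-gamma with DMSO and 100% = IFN-gamma with 300 µM nifuroxazide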
STAT3 act: increases IL-6 driven STAT3 reporter signal. U3A cells, IL-6 STAT3-luciferase reporter, luminescence; 100% = signal with IL-6 EC80 alone. activation (% of control), % at 5.6 µM. 190,000 tested, 0.91% active. AID 871;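 active = activation above the screen-wide mean of compound activation plus 3 SD, cut at about 130% in these data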;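 also: 0% = background luminescence of wells with medium and substrate only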
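system = STAT3-luciferase reporter U3A cells | reagent = IL-6 stimulus at 33 ng/mL final | timing = 1 h compound pre-exposure, 6 h IL-6 stimulation, 37 °C | measured by = luminescence | evaluation = % activation versus median of IL-6-stimulated wells | control set = IL-6-only wells as 100% reference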
STAT3 inh-1: inhibitors of IL-6 induced STAT3 signaling; 190,000 tested, 0.89% active; AID 862; inhibition, % at 5.5 µM; U3A cells, IL-6 STAT3-luciferase reporter, luminescence; host cell line lacks STAT1;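 active = inhibition above the mean inhibition across all screened compounds plus 3 SD, cut at about 44% in these data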;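 also: 0% = DMSO only wells and 100% = 100 µM nifuroxazide control wells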
PPC-1+TRAIL kill: compounds killing PPC-1 cancer cells with TRAIL present (potentiator screen, no TRAIL-free arm); cell killing (% activity), % at 4 µM or 5 µM; 220,000 tested, 0.41% active; PPC-1 cells + TRAIL, ATPLite viability luminescence;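 active = cell killing above 50% in the first pass at 4 µM, then a duplicate retest at 5 µM averaging 50% or more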;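 also: plate controls were cells with TRAIL plus DMSO for no effect and medium-only wells lacking cells for full effect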
C8 TRAIL sens: caspase-8 TRAIL sensitization | NB7+C8 cells + TRAIL, ATPlite viability luminescence | inhibition (viability loss, TRAIL sensitization), % at 10 µM | 360,000 tested, 1% active | AID 624354;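 active = compounds causing at least 50% loss of cell viability in the single-dose screen, relative to plate controls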
STAT3 inh-2: STAT3 inhibition, confirmation assay; 1,200 tested, 45% active; shares compounds with STAT3 inh-1; U3A cells, IL-6 STAT3 luciferase reporter, luminescence; cell line lacks STAT1; inhibition, % at 5.7 µM;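 active = inhibition above the hit cutoff computed for the primary STAT3 screen, cut at about 44% in these data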;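 also: 0% = IL-6 plus DMSO and 100% = IL-6 plus nifuroxazide control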
NFkB inh 2: counter-screen for STAT3 inhibitors: NF-kappaB inhibition; shares compounds with STAT3 inh-1; HEK293T NF-kB luciferase reporter, TNF-alpha induced; inhibition, % at 5.7 µM; 1,200 tested, 36% active;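 active = inhibition above the mean of solvent-only control wells plus 3 SD, cutoff set per campaign, cut at about 13% in these data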;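 also: 0% = TNF-alpha with DMSO and 100% = TNF-alpha with MG high control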
STAT1 inh STAT3c: counter-screen for STAT3 inhibitors: STAT1 inhibition. shares compounds with STAT3 inh-1. NIH 3T3 STAT1-luciferase reporter, IFN-gamma induced, luminescence. 1,200 tested, 27% active. inhibition, % at 5.7 µM;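 active = inhibition above the mean plus 3 SD of solvent-only control wells, limit set per screening run, cut at about 16% in these data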;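 also: 0% = DMSO with IFN-gamma and 100% = nifuroxazide control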
An asterisk follows results filed as active; x = no result given; ! = repeats disagree.

SMILES	STAT1 inh	STAT3 act	STAT3 inh-1	PPC-1+TRAIL kill	C8 TRAIL sens	STAT3 inh-2	NFkB inh 2	STAT1 inh STAT3c
O=C(Nc1ccc(Cl)cc1)Nc1ccccc1C(=O)O	24.7	50.1	61.5*	x	74.7*	8.8	-4.4	-67.9
O=S(=O)(CCc1nc2ccccc2[nH]1)c1ccc(Cl)cc1	-7.7	103.0	5.3	10.2	7.0	x	x	x
O=C(O)c1cc(N=Cc2c(O)c3ccccc3oc2=O)ccc1O	x	x	x	x	4.4	x	x	x
Cc1cc(Cl)ccc1NC(=O)c1ccc2c(c1)OCO2	x	x	x	x	3.9	x	x	x
COc1ccc(/C=N/N=C(\N)c2nonc2N)cc1	27.9	61.0	50.6*	10.4	18.3	28.4	-10.4	-116.5
CCCC#Cc1ccc2c(c1)COc1c3ccccc3nn1-2	x	x	x	x	36.8	x	x	x
COCCn1c(SCCCC(=O)c2ccc(Br)cc2)nnc1-c1ccncc1	18.7	55.1	52.6*	32.7	11.5	45.5*	13.2*	15.9
O=C([C@H]1O[C@@H](n2ccc(=O)[nH]c2=O)[C@H](O)[C@@H]1O)N(CCC1=CCCCC1)CC1CC1	x	x	x	x	-25.7	x	x	x
Cc1cc(C)n2nc(C(=O)Nc3ccc4c(c3)OCO4)nc2n1	-13.7	100.2	0.8	36.7	7.4	x	x	x
COC(=O)[C@@]12CCCCN1[C@H](c1ccc(-c3ccc(C(C)=O)cc3)c(OC)c1)[C@@H]1C(=O)N(C)C(=O)[C@@H]12	x	x	x	x	-5.1	x	x	x
CC(=O)OCC(C)n1[nH]c2ccccc2c1=O (stereo not given)	x	x	x	x	-0.2	x	x	x
CCCCOc1ccc(C(=O)Nc2cccc(C)n2)cc1	-13.2	63.8	48.5*	15.2	36.0	12.6	-17.8	-43.4
Cc1cccc(NC(=O)c2onc3c2CCCC3)n1	-22.1	42.5	70.6*	80.8*	86.1*	54.8*	17.8*	-22.6
CCOc1ccc(NC(=O)Nc2cccc(C)n2)cc1	x	x	x	x	12.6	x	x	x
O=C(c1ccc(S(=O)(=O)N2CCCC2)cc1)N1CCC(CN2C(=O)c3cccc4cccc(c34)C2=O)CC1	x	x	x	9.0	7.3	x	x	x
Cc1ccc(S(=O)(=O)n2ccc3c(OCCOCCSCC(NC(=O)OC(C)(C)C)C(=O)O)cccc32)cc1 (stereo not given)	x	x	x	x	15.7	x	x	x
Cc1cc(C)c(S(=O)(=O)NCc2ccncc2)c(C)c1	26.6	38.1	75.2*	26.7	10.4	73.7*	27.0*	23.3*
CC(C)C(N)c1csc(NC(=O)Nc2cccc(Cl)c2)n1 (stereo not given)	x	x	x	x	21.1	x	x	x
CC(=Nc1ccc(C)cc1)c1sc2ccccc2c1O	-58.9	53.7	56.1*	43.3	62.4*	9.5	-35.2	-153.4
COc1cccc(CNC(=O)c2ccc(F)c(S(=O)(=O)N3CCCCC3)c2)c1	x	x	x	x	0.2	x	x	x
COc1ccc(/C=N/NC(=S)Nc2cccc(C(=O)O)c2)cc1	29.1	36.0	77.7*	41.4	20.6	52.2*	6.5	-5.0
COc1ccc(CCC(=O)OCC(=O)NCc2ccc(OC)c(OC)c2)cc1OC	x	x	x	x	-2.9	x	x	x
Fc1ccccc1/C=C/c1ccc2ccccc2n1	5.0	40.3	72.5*	39.1	77.0*	35.8	30.5*	-14.6
O=C(Nc1ccc(Cl)c(Cl)c1)Nc1ccccc1C(=O)O	-43.5	58.4	52.9*	14.4	63.2*	-51.3	-16.8	-251.0
CCN(CC)c1ccc2cc(NC(=O)CCC(=O)O)c(=O)oc2c1	25.7	45.0	70.0*	25.4	26.5	64.7*	29.2*	28.2*
SMILES	STAT1 inh	STAT3 act	STAT3 inh-1	PPC-1+TRAIL kill	C8 TRAIL sens	STAT3 inh-2	NFkB inh 2	STAT1 inh STAT3c
COc1ccc(N2CC(C(=O)Nc3nnc(SCC(=O)N4CCOCC4)s3)CC2=O)cc1 (stereo not given)	x	x	x	x	8.2	x	x	x
Cc1cccc(OCC(=O)Nc2ccc(N3CCN(C(=O)c4ccco4)CC3)cc2)c1	11.4	61.7	53.9*	19.2	18.9	48.8*	12.8	16.7*
CCc1ccc(C2CC3C(CN2S(=O)(=O)c2ccc(C)cc2)[C@@H](O)C[C@@H](c2ccc(CC)cc2)N3S(=O)(=O)c2ccc(C)cc2)cc1 (stereo not given in full)	x	x	x	x	10.3	x	x	x
N#Cc1ccc(C(=O)Nc2cccc3ncccc23)c(F)c1	10.9	93.5	5.7	-12.5	-10.8	x	x	x
O=c1[nH]c(Nc2nc3ccccc3o2)nc2c1CCCC2	11.4	47.0	69.4*	48.7	54.8*	29.1	-1.7	-13.0
O=C(COc1ccc2ccccc2c1)Nc1nccs1	16.7	38.5	77.6*	45.9	56.8*	39.4	-17.7	-72.1
CC1(C)CC(=O)C=C(c2ccc(-c3cnc4ccccc4c3)cc2)C1=O	x	x	x	x	29.2	x	x	x
CN(C)c1ccc(-c2n(C)c3ccccc3[n+]2C)cc1	18.7	39.5	74.4*	1.3	8.3	64.9*	-6.6	24.3*
COc1ccccc1CCNC(=O)c1cccc(S(=O)(=O)N2CCc3ccccc3C2)c1	x	x	x	x	-7.2	x	x	x
C=C1C(=O)CC2=C1[C@](Cc1ccc(F)cc1)(C(=O)OC)N(C(=O)c1ccccc1)C2	x	x	x	x	6.8	x	x	x
O=C(CSc1nnc(Cn2nnc3ccccc32)o1)N(Cc1ccc(F)cc1)c1ccccc1	20.1	36.6	75.6*	27.5	17.8	71.8*	23.8*	19.1*
O=C(Nc1ncc2c(n1)-c1ccccc1CC2)C1CC1	0.6	66.2	45.0*	3.5	-2.4	26.1	2.5	-1.9
CC(C)c1ccc(/C=C/C(=O)NC2=NCCS2)cc1	6.0	42.9	68.1*	38.8	x	31.0	-22.8	-91.5
COc1cc2nc(N(CCCN(C)C)C(=O)c3ccc(C(=O)c4ccccc4)cc3)sc2cc1OC	x	x	x	x	6.7	x	x	x
COc1ccc(Cc2noc(CN3CCC(c4ccncc4)CC3)n2)cc1OC	20.6	52.9	59.5*	15.3	28.7	29.9	14.0*	4.9
Nc1cc(-c2ccc(Br)cc2)nn1Cc1ccccc1	-27.2	46.1	67.0*	15.2	33.9	58.5*	6.8	-35.0
CCN1C(=NCCCOC(C)C)N[C@@H](CCc2ccccc2)[C@H](C(=O)NCCCOC(C)C)[C@H]1C	x	x	x	x	6.7	x	x	x
CCC(=O)OCC(=O)c1c(N)n(Cc2ccccc2)c(=O)n(C)c1=O	8.1	100.4	2.4	10.8	0.8	x	x	x
Cc1ccc(-n2nnnc2SCn2nnc3ccccc3c2=O)cc1	-7.1	108.3	-5.1	23.0	6.8	x	x	x
CCOc1ccc(-c2nnc(SCC(=O)Nc3cc(C)on3)o2)cc1	-2.6	62.1	49.3*	39.9	7.6	42.1	16.0*	13.6
Cc1sc(NC(=O)c2ccco2)c(C(c2cccnc2)N2CCC(C)CC2)c1C (stereo not given)	8.9	45.0	67.7*	23.5	-8.0	67.3*	16.3*	-0.7
Cc1ccc(S(=O)(=O)NCc2ccncc2)c(C)c1C	28.6	32.5	81.1*	x	45.5	81.9*	25.8*	14.3
O=C(/C=C/c1ccc(Cl)cc1)Nc1ccc(CN2CCOCC2)cc1	4.4	59.6	44.7*	24.2	32.8	62.2*	14.2*	5.9
Cc1ccc(-c2nc3ccccc3s2)cc1S(=O)(=O)N1CCCC1	-12.2	85.2	23.4	-0.3	0.6	x	x	x

Source: PubChem BioAssay
